From ChEMBL document CHEMBL1141292, “Sesquiterpenoids and artificial 19-oxygenated steroids from the formosan soft coral Nephthea erecta” (2007)
In brackets after ≈: the same amount, converted by molar mass.

Legend:
P388 = assay: Cytotoxicity against mouse P388 cells by MTT assay; assay type: functional; conditions: read-out: ED50 (the source's name)
How it was run: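 P-388 mouse lymphocytic leukemia cells; viability read by MTT assay, following a previously described procedure.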

HT-29 = assay: Cytotoxicity against human HT29 cells by MTT assay; assay type: functional; conditions: read-out: ED50 (the source's name)
How it was run: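 HT-29 human colon adenocarcinoma cells; viability read by MTT assay, following a previously described procedure.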

| SMILES | EC50 (P388) [µg/mL] | EC50 (HT-29) [µg/mL] |
| --- | --- | --- |
| C=C(CC[C@@H](C)[C@H]1CC[C@H]2[C@@H]3C=CC4=C[C@@H]5OC[C@@]4(C[C@@H]5O)[C@H]3CC[C@]12C)C(C)C | > 10 | > 10 |
| C[C@H]1CCC[C@@]2(C)C[C@H]3OO[C@@]12C=C3C(C)(C)O | > 10 | > 10 |
| C=C(C)[C@@]1(OO)CC[C@]2(C)[C@H]3CC[C@@H](C)[C@H]3[C@@H]21 | 0.3 (≈ 1.27 µM) | 0.5 (≈ 2.12 µM) |
| C=C(CC[C@@H](C)[C@H]1CC[C@H]2[C@@H]3C=CC4=CC=CC[C@]4(CO)[C@H]3CC[C@]12C)C(C)C | > 10 | > 10 |
| C[C@H]1CCC[C@@]2(C)C[C@H]3OO[C@@]12C=C3C(C)(C)OO | 0.2 (≈ 0.745 µM) | 0.4 (≈ 1.49 µM) |
| C=C(C)[C@@]1(O)CC[C@]2(C)[C@H]3CC[C@@H](C)[C@H]3[C@@H]21 | > 10 | > 10 |
| C=C(C)[C@H]1[C@@H]2[C@H](C)CC[C@@H]2[C@@]2(C)CC[C@@H]12 | 2.8 (≈ 13.7 µM) | 3.2 (≈ 15.7 µM) |
| C=C(CC[C@@H](C)[C@H]1CC[C@H]2[C@@H]3C[C@H]4OC[C@@]5(CC[C@H](O)C[C@]45O)[C@H]3CC[C@]12C)C(C)C | > 10 | > 10 |
| C[C@@H]1CC[C@@H](C(C)(C)O)C[C@]2(C)C1=C[C@H]1O[C@H]12 (relative stereo) | > 10 | > 10 |
